From ChEMBL document CHEMBL3244026, “Synthesis of 4'- and 5'-hydroxyoxprenolol:pharmacologically active ring-hydroxylated metabolites of oxprenolol” (J Med Chem, 1979)

Legend:
Type in all cases: tissue-based
Conditions in all cases: Trachea
Cavia porcellus [1] = species: Cavia porcellus; assay: Antagonist activity at beta adrenergic receptor in guinea pig tracheal strips assessed as inhibition of 10^-6 M isoproterenol-induced tracheal relaxation incubated 1 hr prior to testing
Summary of the method: (§1)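 Guinea pig tracheal strips in 10-mL baths, precontracted with carbachol 10^-7 M. Two cumulative isoproterenol dose-response curves per strip: control, then a 1 h wash, then antagonist added 1 h before the second curve. Dose ratio is the antilog of the difference in −log molar isoproterenol ED50. Apparent K_B = [antagonist]/(dose ratio − 1), using three antagonist concentrations (Furchgott).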

Cavia porcellus [2] = species: Cavia porcellus; assay: Antagonist activity at beta adrenergic receptor in guinea pig tracheal strips assessed as inhibition of isoproterenol-induced tracheal relaxation incubated 1 hr prior to testing; summary of the method: as §1
Cavia porcellus [3] = species: Cavia porcellus; assay: Antagonist activity at beta adrenergic receptor in guinea pig tracheal strips assessed as inhibition of 10^-7 M isoproterenol-induced tracheal relaxation incubated 1 hr prior to testing; summary of the method: as §1
Cavia porcellus [4] = species: Cavia porcellus; assay: Antagonist activity at beta adrenergic receptor in guinea pig tracheal strips assessed as inhibition of 10^-5 M isoproterenol-induced tracheal relaxation incubated 1 hr prior to testing; summary of the method: as §1

Compound	Kb (Cavia porcellus [1])	inhibition (Cavia porcellus [2])	Kb (Cavia porcellus [3])	Kb (Cavia porcellus [4])
C=CCOc1cc(O)ccc1OCC(O)CNC(C)C (stereo unspecified)	0.0455 µM	Dose-dependent effect	0.0265 µM	0.122 µM
C=CCOc1ccccc1OCC(O)CNC(C)C (stereo unspecified)	0.00581 µM	Dose-dependent effect	0.00261 µM	–
C=CCOc1ccc(O)cc1OCC(O)CNC(C)C (stereo unspecified)	0.0379 µM	Dose-dependent effect	0.0348 µM	0.101 µM
